{"source": "ChEMBL document CHEMBL3414491", "about": "“Synthesis and antitumor activities evaluation of m-(4-morpholinoquinazolin-2-yl)benzamides in vitro and in vivo” (Eur J Med Chem, 2015)", "key": {"A549": {"tested_on": "A549", "assay": "Antiproliferative activity against human A549 cells after 72 hrs by MTT assay", "type": "functional, cell-based", "details": "A549, 72 h", "procedure,_shortened": "(§1)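 MTT: cells seeded at 1500–4000 per well, grown 24 h, then given serial dilutions (1% DMSO final) for 72 h at 37 °C. MTT was added for 4 h, formazan dissolved in DMSO and absorbance read at 490 nm. Three separate experiments in triplicate; IC50 is the concentration giving 50% cell death versus control.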"}, "HCT-116 [1]": {"tested_on": "HCT-116", "assay": "Induction of cell cycle arrest in human HCT116 cells assessed as accumulation at G2/M phase at 3 uM after 24 hrs by propidium iodide staining based flow cytometry (reference value: 12.98%)", "type": "functional"}, "CCRF S-180 [2]": {"tested_on": "CCRF S-180", "assay": "Antitumor activity against mouse S180 cells homografted in mouse assessed as reduction tumor weight at 30 mg/kg, po once daily for 8 days", "type": "functional", "details": "CCRF S-180, 192 h", "procedure,_shortened": "(§2)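 Mice (19.6 g average) had 3 × 10⁶ S180 cells injected subcutaneously into the flank and were randomized into three groups of 8. From the next day they received compound in NMP/PEG400/H2O (1:8:1) orally once daily for 8 days, or solvent alone. Body weights were recorded daily. On Day 9 tumors and bodies were weighed and tumor-weight inhibitory ratios calculated.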"}, "[3]": {"assay": "Inhibition of PI3K-mediated PI3K/Akt/mTOR pathway in human HCT116 cells assessed as reduction in Akt Ser473 phosphorylation at 10 uM incubated for 1 hr by Western blot method", "type": "cell-based", "details": "HCT-116", "procedure,_shortened": "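HCT-116 cells were seeded at 5 × 10⁵ per well and grown 16 h at 37 °C, then exposed to 10 µM for 1 h; vehicle control was 0.5% DMSO. Lysates were normalised by BCA, run on 10% SDS-PAGE, transferred to nitrocellulose and probed for AKT and p-Ser473 AKT, with β-actin as loading control. Detection was by chemiluminescence; bands were quantified densitometrically.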"}, "HCT-116 [4]": {"tested_on": "HCT-116", "assay": "Induction of apoptosis in human HCT116 cells at 1 uM after 24 hrs by annexin V-FITC/propidium iodide staining based flow cytometry", "type": "functional", "procedure,_shortened": "(§3)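 HCT-116 cells were seeded at 1.5 × 10⁵ per well, grown 24 h, then treated 24 h; vehicle control was 0.5% DMSO. Cells were stained with an Annexin V-FITC/PI kit and analysed by flow cytometry. Q4 = early apoptotic, Q2 = late apoptotic; apoptosis rate = Q2 + Q4. Means of three independent experiments.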"}, "HCT-116 [5]": {"tested_on": "HCT-116", "assay": "Induction of apoptosis in human HCT116 cells assessed as early apoptotic cells level at 3 uM after 24 hrs by annexin V-FITC/propidium iodide staining based flow cytometry (reference value: 4.36%)", "type": "functional", "procedure,_shortened": "as §3"}, "[6]": {"assay": "Antiproliferative activity against human U87MG cells after 72 hrs by MTT assay", "type": "functional, cell-based, U-87MG ATCC", "details": "U-87 MG", "procedure,_shortened": "as §1"}, "HCT-116 [7]": {"tested_on": "HCT-116", "assay": "Induction of cell cycle arrest in human HCT116 cells assessed as accumulation at G0/G1 phase at 3 uM after 24 hrs by propidium iodide staining based flow cytometry (reference value: 48.31%)", "type": "functional"}, "[8]": {"target": "PI3-kinase subunit gamma/Phosphoinositide 3-kinase regulatory subunit 5 (Homo sapiens, UniProt P48736)", "assay": "Inhibition of p110gamma/PIK3R5 (unknown origin) using L-alpha-phosphatidylinositol incubated for 40 mins by ADP depletion detection based luciferase assay", "type": "protein-complex assay"}, "HCT-116 [9]": {"tested_on": "HCT-116", "assay": "Induction of cellular morphological changes in human HCT116 cells assessed as induction of vacuolization at 1 and 10 uM after 24 hrs by Hoechst staining based phase contrast microscopy", "type": "functional, cell-based", "procedure,_shortened": "(§4)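 HCT-116 cells (15,000 per well) were grown 24 h, then exposed to 0.1, 1 or 10 µM for 24 h; vehicle control was 0.5% DMSO. Cells were photographed under phase-contrast microscopy, then stained with Hoechst 33258 for 0.5 h at 37 °C, washed with PBS and viewed by fluorescence microscopy.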"}, "HCT-116 [10]": {"tested_on": "HCT-116", "assay": "Induction of cellular morphological changes in human HCT116 cells assessed as induction of fragmentation at 1 and 10 uM after 24 hrs by Hoechst staining based phase contrast microscopy", "type": "functional, cell-based", "procedure,_shortened": "as §4"}, "HCT-116 [11]": {"tested_on": "HCT-116", "assay": "Induction of cell cycle arrest in human HCT116 cells assessed as accumulation at S phase at 3 uM after 24 hrs by propidium iodide staining based flow cytometry (reference value: 38.71%)", "type": "functional"}, "MCF7": {"tested_on": "MCF7", "assay": "Antiproliferative activity against human MCF7 cells after 72 hrs by MTT assay", "type": "functional, cell-based", "details": "MCF7, 72 h", "procedure,_shortened": "as §1"}, "[12]": {"target": "PI3-kinase p110-alpha/p85-alpha (Homo sapiens, UniProt P42336)", "sequence (P27986 whole entry)": "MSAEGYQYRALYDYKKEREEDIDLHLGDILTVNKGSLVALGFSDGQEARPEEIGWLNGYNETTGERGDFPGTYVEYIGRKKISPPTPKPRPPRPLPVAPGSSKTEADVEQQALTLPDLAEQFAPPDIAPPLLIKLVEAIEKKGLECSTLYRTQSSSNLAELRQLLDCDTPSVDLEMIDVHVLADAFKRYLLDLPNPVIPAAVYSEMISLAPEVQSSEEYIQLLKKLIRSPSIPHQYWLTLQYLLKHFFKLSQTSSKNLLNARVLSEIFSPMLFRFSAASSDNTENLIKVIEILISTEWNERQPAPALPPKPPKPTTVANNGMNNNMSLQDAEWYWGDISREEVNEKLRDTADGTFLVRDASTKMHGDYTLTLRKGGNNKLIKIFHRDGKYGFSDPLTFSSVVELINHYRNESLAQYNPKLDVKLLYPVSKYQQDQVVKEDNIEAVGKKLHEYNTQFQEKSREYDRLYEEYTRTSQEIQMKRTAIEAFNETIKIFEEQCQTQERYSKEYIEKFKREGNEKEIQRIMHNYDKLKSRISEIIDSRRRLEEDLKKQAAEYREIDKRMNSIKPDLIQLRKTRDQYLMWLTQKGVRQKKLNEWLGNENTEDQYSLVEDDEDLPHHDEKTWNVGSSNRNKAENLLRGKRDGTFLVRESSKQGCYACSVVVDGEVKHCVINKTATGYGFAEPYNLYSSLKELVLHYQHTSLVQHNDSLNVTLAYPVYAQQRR", "sequence (P42336 whole entry)": "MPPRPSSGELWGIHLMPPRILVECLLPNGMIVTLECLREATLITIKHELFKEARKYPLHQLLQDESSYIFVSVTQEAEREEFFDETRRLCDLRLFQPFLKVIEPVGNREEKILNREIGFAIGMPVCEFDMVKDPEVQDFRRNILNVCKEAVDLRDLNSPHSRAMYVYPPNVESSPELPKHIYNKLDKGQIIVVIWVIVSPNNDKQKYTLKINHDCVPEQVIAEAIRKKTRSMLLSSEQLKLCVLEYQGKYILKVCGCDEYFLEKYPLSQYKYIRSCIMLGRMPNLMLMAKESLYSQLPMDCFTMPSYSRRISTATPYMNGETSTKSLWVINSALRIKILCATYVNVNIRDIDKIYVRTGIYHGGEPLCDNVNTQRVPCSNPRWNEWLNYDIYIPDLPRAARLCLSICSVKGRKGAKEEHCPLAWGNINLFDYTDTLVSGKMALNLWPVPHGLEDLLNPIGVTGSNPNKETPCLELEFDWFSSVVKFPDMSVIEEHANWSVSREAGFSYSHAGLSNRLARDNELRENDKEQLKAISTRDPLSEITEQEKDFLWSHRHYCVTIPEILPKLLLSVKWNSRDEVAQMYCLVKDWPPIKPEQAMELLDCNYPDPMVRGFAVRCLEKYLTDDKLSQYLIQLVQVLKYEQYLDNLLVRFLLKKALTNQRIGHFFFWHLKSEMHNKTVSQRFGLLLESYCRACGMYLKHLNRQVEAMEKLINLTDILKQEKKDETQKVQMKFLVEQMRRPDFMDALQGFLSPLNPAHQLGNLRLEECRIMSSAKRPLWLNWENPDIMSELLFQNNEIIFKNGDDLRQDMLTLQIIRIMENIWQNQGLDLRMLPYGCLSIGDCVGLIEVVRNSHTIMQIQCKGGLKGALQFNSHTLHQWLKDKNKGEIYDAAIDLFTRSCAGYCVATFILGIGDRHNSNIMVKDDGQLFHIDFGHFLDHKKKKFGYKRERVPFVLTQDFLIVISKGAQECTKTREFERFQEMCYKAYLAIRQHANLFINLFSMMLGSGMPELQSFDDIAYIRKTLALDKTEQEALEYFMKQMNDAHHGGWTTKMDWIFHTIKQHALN", "assay": "Inhibition of p110alpha/p85alpha (unknown origin) using L-alpha-phosphatidylinositol incubated for 40 mins by ADP depletion detection based luciferase assay", "type": "protein-complex assay"}, "HCT-116 [13]": {"tested_on": "HCT-116", "assay": "Induction of apoptosis in human HCT116 cells at 3 uM after 24 hrs by annexin V-FITC/propidium iodide staining based flow cytometry", "type": "functional", "procedure,_shortened": "as §3"}, "HCT-116 [14]": {"tested_on": "HCT-116", "assay": "Induction of cellular morphological changes in human HCT116 cells assessed as induction of cell shrinking at 1 and 10 uM after 24 hrs by Hoechst staining based phase contrast microscopy", "type": "functional", "procedure,_shortened": "as §4"}, "HCT-116 [15]": {"tested_on": "HCT-116", "assay": "Induction of chromatin condensation in human HCT116 cells at 0. 1 to 10 uM after 24 hrs by Hoechst staining based fluorescent microscopy", "type": "functional, cell-based", "procedure,_shortened": "as §4"}, "Mus musculus [16]": {"tested_on": "Mus musculus", "assay": "Toxicity in mouse homografted with mouse S180 cells assessed as effect on body weight at 15 mg/kg, po once daily for 8 days", "type": "organism-based, CCRF S-180", "set-up": "dose 15 mg/kg, route oral", "details": "in vivo, 192 h", "procedure,_shortened": "as §2"}, "Mus musculus [17]": {"tested_on": "Mus musculus", "assay": "Toxicity in mouse homografted with mouse S180 cells assessed as effect on body weight at 30 mg/kg, po once daily for 8 days", "type": "organism-based, CCRF S-180", "set-up": "dose 30 mg/kg, route oral", "details": "in vivo, 192 h", "procedure,_shortened": "as §2"}, "PI3K p110 beta/p85 alpha": {"target": "PI3K p110 beta/p85 alpha (Homo sapiens, UniProt P42338)", "sequence (P27986 whole entry)": "as the sequence (P27986 whole entry) above", "sequence (P42338 whole entry)": "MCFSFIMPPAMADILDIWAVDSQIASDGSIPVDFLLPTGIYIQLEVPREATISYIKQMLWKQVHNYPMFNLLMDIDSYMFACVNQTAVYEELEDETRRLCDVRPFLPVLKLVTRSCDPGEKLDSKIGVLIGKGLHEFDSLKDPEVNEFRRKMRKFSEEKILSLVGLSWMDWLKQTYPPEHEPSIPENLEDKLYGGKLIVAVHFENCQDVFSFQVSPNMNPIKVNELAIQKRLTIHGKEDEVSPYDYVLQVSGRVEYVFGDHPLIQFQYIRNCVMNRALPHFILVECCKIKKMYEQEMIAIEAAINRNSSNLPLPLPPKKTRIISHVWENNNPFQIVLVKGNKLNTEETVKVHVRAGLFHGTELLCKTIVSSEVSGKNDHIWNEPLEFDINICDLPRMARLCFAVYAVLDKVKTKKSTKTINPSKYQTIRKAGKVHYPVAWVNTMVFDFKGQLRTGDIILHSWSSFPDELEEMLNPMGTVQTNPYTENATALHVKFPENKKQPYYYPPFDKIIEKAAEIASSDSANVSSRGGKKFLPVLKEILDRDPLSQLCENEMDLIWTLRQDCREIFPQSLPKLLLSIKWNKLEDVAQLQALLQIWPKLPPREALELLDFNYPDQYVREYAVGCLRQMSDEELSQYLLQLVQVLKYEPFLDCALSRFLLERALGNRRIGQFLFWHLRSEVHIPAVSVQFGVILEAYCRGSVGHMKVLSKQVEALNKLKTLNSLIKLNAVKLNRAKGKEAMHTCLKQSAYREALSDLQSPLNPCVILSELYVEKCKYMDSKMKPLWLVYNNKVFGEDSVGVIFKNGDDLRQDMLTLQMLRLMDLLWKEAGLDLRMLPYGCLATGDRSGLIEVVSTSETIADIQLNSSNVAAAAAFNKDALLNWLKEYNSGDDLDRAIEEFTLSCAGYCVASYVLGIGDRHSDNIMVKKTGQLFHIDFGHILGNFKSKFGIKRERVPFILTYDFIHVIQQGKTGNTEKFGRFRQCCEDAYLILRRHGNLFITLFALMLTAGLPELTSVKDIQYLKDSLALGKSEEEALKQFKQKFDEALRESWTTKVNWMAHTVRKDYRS", "assay": "Inhibition of p110beta/p85alpha (unknown origin) using L-alpha-phosphatidylinositol incubated for 40 mins by ADP depletion detection based luciferase assay", "type": "protein-complex assay"}, "HCT-116 [18]": {"tested_on": "HCT-116", "assay": "Induction of apoptosis in human HCT116 cells assessed as late apoptotic cells level at 3 uM after 24 hrs by annexin V-FITC/propidium iodide staining based flow cytometry (reference value: 3.08%)", "type": "functional", "procedure,_shortened": "as §3"}, "CCRF S-180 [19]": {"tested_on": "CCRF S-180", "assay": "Antitumor activity against mouse S180 cells homografted in mouse assessed as reduction tumor weight at 15 mg/kg, po once daily for 8 days", "type": "functional", "details": "CCRF S-180, 192 h", "procedure,_shortened": "as §2"}, "HCT-116 [20]": {"tested_on": "HCT-116", "assay": "Induction of nuclear fragmentation in human HCT116 cells at 0. 1 to 10 uM after 24 hrs by Hoechst staining based fluorescent microscopy", "type": "functional, cell-based", "procedure,_shortened": "as §4"}, "[21]": {"target": "PI3-kinase p110-delta/p85-alpha (Homo sapiens, UniProt O00329)", "sequence (P27986 whole entry)": "as the sequence (P27986 whole entry) above", "sequence (O00329 whole entry)": "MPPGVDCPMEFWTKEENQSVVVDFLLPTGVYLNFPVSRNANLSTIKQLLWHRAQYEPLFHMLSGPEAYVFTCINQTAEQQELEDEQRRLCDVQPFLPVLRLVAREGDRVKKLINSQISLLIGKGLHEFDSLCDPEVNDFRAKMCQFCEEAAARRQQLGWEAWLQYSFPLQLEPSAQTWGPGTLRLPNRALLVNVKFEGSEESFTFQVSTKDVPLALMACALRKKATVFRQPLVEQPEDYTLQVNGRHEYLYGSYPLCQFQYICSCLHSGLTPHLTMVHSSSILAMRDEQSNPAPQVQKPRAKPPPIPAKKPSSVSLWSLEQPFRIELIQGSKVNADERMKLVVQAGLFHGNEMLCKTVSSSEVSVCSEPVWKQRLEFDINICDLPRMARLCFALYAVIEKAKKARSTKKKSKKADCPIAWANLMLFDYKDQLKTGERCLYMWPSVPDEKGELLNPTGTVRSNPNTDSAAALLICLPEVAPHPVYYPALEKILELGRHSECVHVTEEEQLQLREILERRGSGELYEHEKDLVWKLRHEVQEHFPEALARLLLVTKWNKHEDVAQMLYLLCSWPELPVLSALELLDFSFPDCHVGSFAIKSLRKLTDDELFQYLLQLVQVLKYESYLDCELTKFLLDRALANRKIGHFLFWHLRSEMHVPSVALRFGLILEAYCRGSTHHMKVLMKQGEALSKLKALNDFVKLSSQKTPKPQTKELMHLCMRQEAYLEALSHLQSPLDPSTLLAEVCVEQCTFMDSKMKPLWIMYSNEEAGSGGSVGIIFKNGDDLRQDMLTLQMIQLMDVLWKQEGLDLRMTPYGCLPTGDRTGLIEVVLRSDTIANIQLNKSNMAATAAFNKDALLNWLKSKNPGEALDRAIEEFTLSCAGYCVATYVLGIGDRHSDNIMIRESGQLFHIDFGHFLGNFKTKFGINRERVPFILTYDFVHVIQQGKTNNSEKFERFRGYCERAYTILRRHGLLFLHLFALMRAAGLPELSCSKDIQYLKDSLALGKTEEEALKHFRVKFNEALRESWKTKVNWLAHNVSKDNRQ", "assay": "Inhibition of p110delta/p85alpha (unknown origin) using L-alpha-phosphatidylinositol incubated for 40 mins by ADP depletion detection based luciferase assay", "type": "protein-complex assay"}, "HCT-116 [22]": {"tested_on": "HCT-116", "assay": "Induction of apoptosis in human HCT116 cells assessed as early apoptotic cells level at 1 uM after 24 hrs by annexin V-FITC/propidium iodide staining based flow cytometry (reference value: 4.36%)", "type": "functional", "procedure,_shortened": "as §3"}, "[23]": {"assay": "Antiproliferative activity against human HCT116 cells after 72 hrs by MTT assay", "type": "functional, cell-based", "details": "HCT-116, 72 h", "procedure,_shortened": "as §1"}, "HCT-116 [24]": {"tested_on": "HCT-116", "assay": "Induction of apoptosis in human HCT116 cells assessed as late apoptotic cells level at 1 uM after 24 hrs by annexin V-FITC/propidium iodide staining based flow cytometry (reference value: 3.08%)", "type": "functional", "procedure,_shortened": "as §3"}}, "note": "Activity calls are given as the source filed them. The calls are words filed in the database; no cut-off is given here.", "data": [{"compound": "COc1cc2nc(-c3cc(OC(F)(F)F)cc(C(N)=O)c3)nc(N3CCOCC3)c2cc1OC", "values": [{"measurement": "IC50", "setting": "A549", "value": 1680, "unit": "nM"}, {"measurement": "Activity", "setting": "HCT-116 [1]", "value": 23.19, "unit": "%"}, {"measurement": "inhibition in vivo at 30 mg/kg", "setting": "CCRF S-180 [2]", "value": 64.2, "unit": "%"}, {"measurement": "inhibition", "setting": "[3]", "value": "Active"}, {"measurement": "Activity", "setting": "HCT-116 [4]", "value": 22.7, "unit": "%"}, {"measurement": "Activity", "setting": "HCT-116 [5]", "value": 16.25, "unit": "%"}, {"measurement": "IC50", "setting": "[6]", "value": 600, "unit": "nM"}, {"measurement": "Activity", "setting": "HCT-116 [7]", "value": 56.69, "unit": "%"}, {"measurement": "IC50", "setting": "[8]", "value": 465, "unit": "nM"}, {"measurement": "Activity", "setting": "HCT-116 [9]", "value": "Active"}, {"measurement": "Activity", "setting": "HCT-116 [10]", "value": "Active"}, {"measurement": "Activity", "setting": "HCT-116 [11]", "value": 20.11, "unit": "%"}, {"measurement": "IC50", "setting": "MCF7", "value": 1090, "unit": "nM"}, {"measurement": "IC50", "setting": "[12]", "value": 96, "unit": "nM"}, {"measurement": "Activity", "setting": "HCT-116 [13]", "value": 27.3, "unit": "%"}, {"measurement": "Activity", "setting": "HCT-116 [14]", "value": "Active"}, {"measurement": "Activity", "setting": "HCT-116 [15]", "value": "Active"}, {"measurement": "Activity", "setting": "Mus musculus [16]", "value": "Non-toxic"}, {"measurement": "Activity", "setting": "Mus musculus [17]", "value": "Non-toxic"}, {"measurement": "IC50", "setting": "PI3K p110 beta/p85 alpha", "value": 128, "unit": "nM"}, {"measurement": "Activity", "setting": "HCT-116 [18]", "value": 7.59, "unit": "%"}, {"measurement": "inhibition in vivo at 15 mg/kg", "setting": "CCRF S-180 [19]", "value": 49.3, "unit": "%"}, {"measurement": "Activity", "setting": "HCT-116 [20]", "value": "Active"}, {"measurement": "IC50", "setting": "[21]", "value": 330, "unit": "nM"}, {"measurement": "Activity", "setting": "HCT-116 [22]", "value": 11.5, "unit": "%"}, {"measurement": "IC50", "setting": "[23]", "value": 300, "unit": "nM"}, {"measurement": "Activity", "setting": "HCT-116 [24]", "value": 6.76, "unit": "%"}]}]}
